From ChEMBL document CHEMBL2331191, “Design and synthesis of novel 1,2,3-triazole-dithiocarbamate hybrids as potential anticancer agents” (Eur J Med Chem, 2013)

Key:
Assay type in all cases: functional, cell-based
MCF7 = test: Cytotoxicity against human MCF7 cells assessed as growth inhibition after 72 hrs by MTT assay; conditions: MCF7, 72 h
Procedure, shortened: (§1)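 Exponentially growing cells were seeded at 5×10^3 per well and held 24 h at 37 °C. Medium was then replaced with fresh medium containing a range of concentrations, and cells were exposed for 72 h. MTT (5 mg/mL) was added for 4 h at 37 °C, formazan was dissolved in DMSO and A570 was read. Triplicate wells per concentration, three experiments. IC50 was taken from dose–response curves of inhibition ratio.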

MGC-803 = test: Cytotoxicity against human MGC803 cells assessed as growth inhibition after 72 hrs by MTT assay; conditions: MGC-803, 72 h; procedure, shortened: as §1
PC-3 = test: Cytotoxicity against human PC3 cells assessed as growth inhibition after 72 hrs by MTT assay; conditions: PC-3, 72 h; procedure, shortened: as §1
[1] = Cytotoxicity against human EC109 cells assessed as growth inhibition after 72 hrs by MTT assay; conditions: ECa-109, 72 h; procedure, shortened: as §1

SMILES | IC50 (MCF7) | IC50 (MGC-803) | IC50 (PC-3) | IC50 [1]
O=C(OCc1ccccc1)N1CCN(C(=S)SCc2cn(Cc3ccccc3F)nn2)CC1 | 7.95 µM | 5.06 µM | 68.3 µM | 27 µM
S=C(SCc1cn(Cc2ccc(Cl)c(Cl)c2)nn1)N1CCNCC1 | – | – | – | > 128 µM
COc1ccc(Cn2cc(CSC(=S)N3CCN(C(=O)OC(C)(C)C)CC3)nn2)cc1 | 4.96 µM | 22.8 µM | > 128 µM | 36.8 µM
Fc1ccc(Cn2cc(CSC(=S)N3CCNCC3)nn2)cc1 | 49.9 µM | 32.5 µM | > 128 µM | > 128 µM
O=C(OCc1ccccc1)N1CCN(C(=S)SCc2cn(Cc3ccccc3Cl)nn2)CC1 | 21.4 µM | 15.5 µM | > 128 µM | 56.8 µM
CC(C)(C)OC(=O)N1CCN(C(=S)SCc2cn(Cc3ccc(F)cc3)nn2)CC1 | 3.34 µM | 1.93 µM | > 128 µM | 58.9 µM
COc1ccc(Cn2cc(CSC(=S)N3CCNCC3)nn2)cc1 | – | – | > 128 µM | > 128 µM
S=C(SCc1cn(Cc2ccccc2Cl)nn1)N1CCNCC1 | 38.9 µM | 45.2 µM | – | > 128 µM
Fc1ccccc1Cn1cc(CSC(=S)N2CCNCC2)nn1 | 33.2 µM | 19.4 µM | 56.2 µM | > 128 µM
Cc1cc(=O)oc2cc(OCCn3cc(CSC(=S)N4CCN(C(=O)OC(C)(C)C)CC4)nn3)ccc12 | 90.4 µM | 76.9 µM | > 128 µM | > 128 µM
CC(C)(C)OC(=O)N1CCN(C(=S)SCc2cn(-c3ccccc3F)nn2)CC1 | 89.6 µM | 119 µM | > 128 µM | > 128 µM
CC(C)(C)OC(=O)N1CCN(C(=S)SCc2cn(-c3cccc(C(F)(F)F)c3)nn2)CC1 | 80.4 µM | 66.8 µM | > 128 µM | 69.3 µM
S=C(SCc1cn(Cc2ccc(Cl)cc2)nn1)N1CCNCC1 | – | – | > 128 µM | > 128 µM
COc1cc(Cn2cc(CSC(=S)N3CCN(C(=O)OCc4ccccc4)CC3)nn2)cc(OC)c1OC | > 128 µM | 10.9 µM | > 128 µM | > 128 µM
COc1cc(Cn2cc(CSC(=S)N3CCNCC3)nn2)cc(OC)c1OC | – | – | > 128 µM | > 128 µM
COc1ccc(-n2cc(CSC(=S)N3CCN(C(=O)OC(C)(C)C)CC3)nn2)cc1 | 93 µM | 87.3 µM | > 128 µM | > 128 µM

SMILES | IC50 (MCF7) | IC50 (MGC-803) | IC50 (PC-3) | IC50 [1]
CC(C)(C)OC(=O)N1CCN(C(=S)SCc2cn(Cc3cc(=O)oc4cc(O)ccc34)nn2)CC1 | 10.4 µM | 4.96 µM | 36.8 µM | > 128 µM
CC(C)(C)OC(=O)N1CCN(C(=S)SCc2cn(Cc3ccc(Cl)c(Cl)c3)nn2)CC1 | 19.1 µM | 33.7 µM | > 128 µM | > 128 µM
O=C(OCc1ccccc1)N1CCN(C(=S)SCc2cn(Cc3ccc(Cl)c(Cl)c3)nn2)CC1 | 10.6 µM | 7.14 µM | > 128 µM | 29.4 µM
O=c1[nH]cc(F)c(=O)[nH]1 [FLUOROURACIL] | – | 7.01 µM | 27.1 µM | 3.34 µM
Cc1ccc(Cn2cc(CSC(=S)N3CCNCC3)nn2)cc1 | 53.2 µM | 64.3 µM | 19.8 µM | > 128 µM
Cc1ccc(-n2cc(CSC(=S)N3CCN(C(=O)OC(C)(C)C)CC3)nn2)cc1 | 74.2 µM | 48.3 µM | > 128 µM | 114 µM
CC(C)(C)OC(=O)N1CCN(C(=S)SCc2cn(Cc3ccccc3F)nn2)CC1 | 5.67 µM | – | 11.6 µM | 2.44 µM
O=C(OCc1ccccc1)N1CCN(C(=S)SCc2cn(Cc3ccc(Cl)cc3)nn2)CC1 | 27.5 µM | 31.3 µM | > 128 µM | > 128 µM
COc1ccc(Cn2cc(CSC(=S)N3CCN(C(=O)OCc4ccccc4)CC3)nn2)cc1 | 30.5 µM | 23.8 µM | > 128 µM | 58.3 µM
Cc1ccc(Cn2cc(CSC(=S)N3CCN(C(=O)OCc4ccccc4)CC3)nn2)cc1 | 37.8 µM | 9.37 µM | > 128 µM | 32.6 µM
CC(C)(C)OC(=O)N1CCN(C(=S)SCc2cn(Cc3ccc(Cl)cc3)nn2)CC1 | 2.96 µM | 9.79 µM | > 128 µM | > 128 µM
Cc1ccc(Cn2cc(CSC(=S)N3CCN(C(=O)OC(C)(C)C)CC3)nn2)cc1 | 19.7 µM | 3.49 µM | 17.2 µM | 47.9 µM
O=C(OCc1ccccc1)N1CCN(C(=S)SCc2cn(Cc3ccc(F)cc3)nn2)CC1 | 10.3 µM | 17.6 µM | > 128 µM | 32 µM
CC(C)(C)OC(=O)N1CCN(C(=S)SCc2cn(CCOc3ccc4ccc(=O)oc4c3)nn2)CC1 | 79.8 µM | 67 µM | > 128 µM | > 128 µM
COc1cc(Cn2cc(CSC(=S)N3CCN(C(=O)OC(C)(C)C)CC3)nn2)cc(OC)c1OC | 22.7 µM | 27.3 µM | > 128 µM | 44.4 µM
